Assay: Toxicity liver stage against HepG2, at 10uM
Format: cell-based
Parameters: test concentration 10 uM, cell line HepG2-A16-CD81EGFP
Details: human, HepG2-A16-CD81EGFP cells; read-out: INHIBITION
Outline: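 Uninfected HepG2-A16-CD81EGFP cells, 3 × 10^3 per well, 1536-well, plated on prespotted compound at 10 μM final, parasite-free screening media added to match infected plates; puromycin 10 μM positive, DMSO 0.5% negative; run in parallel with 48 h PbLuc assay at 37 °C, 5% CO2; viability by CellTiter-Glo luminescence, normalized to controls.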

Row | SMILES | cytotoxicity at 10 µM [%]
1 | CC(C)(C)c1coc([C@@H]2COCCN2Cc2csnn2)n1 | 3.33
2 | Cc1cc(Cc2ccc(S(=O)(=O)N3CCCC3)cc2)c(=O)[nH]n1 | 6.47
3 | N#Cc1nc(COc2ccc3c(c2)OCO3)oc1N1CCCCCC1 | -34.6
4 | CCN(CC)CCSc1nnc(N2CCN(c3ccccc3)CC2)s1 | -21.9
5 | CCOC(=O)CN1CCC2(CCCN(CCOc3ccccc3)C2)C1 (stereo unspecified) | -2.63
6 | O=C([C@H]1CCCO1)N1CC[C@@H](O)[C@@H]1Cc1ccccc1 | 1.41
7 | c1ccc(O[C@@H]2CC[C@H]3[C@H]2OCCN3Cc2ccsc2)nc1 | 1.24
8 | Cc1oncc1C(=O)N1CC[C@H]2[C@H]1CCN2Cc1ccccn1 | 6.15
9 | CNc1nc2c(s1)C(c1ccccc1Cl)CC(=O)N2 (stereo unspecified) | 2.82
10 | Cc1c(C(=O)N2CCN(C)CC2)n(C)c2ccc(Cl)cc12 | -2.46
11 | CCO[C@@H]1CO[C@@]2(CCCN(C(=O)c3ccc(OC)c(F)c3)C2)C1 | 3.02
12 | COC(=O)c1cc(C2CC2)nc2c(Cl)cnn12 | 14.7
13 | Cc1noc(C2CCN(C(=O)c3cccs3)CC2)n1 | -1.22
14 | COC(=O)CCn1ccc(=O)c2ccccc21 | -6.84
15 | Cc1ccc(NC(=O)c2n[nH]c(-n3cnnc3)n2)cc1C | -1.4
16 | CCCC(=O)NCCc1cc(NC)nc(-c2ccccn2)n1 | 1.12
17 | COc1ccccc1CN1CCCC(Cc2nccnc2N)C1 (stereo unspecified) | -3.81
18 | CCC(=O)N1CCC(c2ncncc2C)CC1 | -11.5
19 | Cc1cc(CC2COCCN(CCc3ccccc3)C2)ncn1 (stereo unspecified) | 2.04
20 | c1ccc(N2CCN(Cc3cnc(C4CCCCO4)nc3)CC2)cc1 (stereo unspecified) | 0.59
21 | Cc1n[nH]cc1C(=O)N1CCCC(n2nnc3cc(F)ccc32)C1 (stereo unspecified) | -2.91
22 | CN1CC(=O)N(C2CCC2)Cc2c(NC3CCNCC3)ncnc21 | 8.77
23 | CC(C)NC(=O)N1CCCCCC1C1CCN(c2ncccn2)CC1 (stereo unspecified) | -23.2

Row | SMILES | cytotoxicity at 10 µM [%]
24 | Cc1cc(N(C)C)nc(N2CCn3c(nnc3C3CC3)C2)n1 | 0.485
25 | CC(NS(=O)(=O)CC1(C#N)CCCC1)c1cccc(-n2cccn2)c1 (stereo unspecified) | 3.15
26 | FC(F)(F)Oc1cccc(CNCc2ccc(-n3cncn3)nc2)c1 | 20.3
27 | CS(=O)(=O)CCn1ccc(NC(=O)Cc2ccccc2F)n1 | 3.73
28 | CC(O)CN(C(=O)NC1CCN(CC2CCCCC2)CC1)C(C)C (stereo unspecified) | 7.46
29 | Cc1ccc(C(=O)Nc2ccccc2N2CCCC2)n1C | 5.55
30 | COCc1nc(C(=O)NS(=O)(=O)c2ccc(F)c(F)c2)cs1 | 7.97
31 | CC(C)(C)C(=O)NCCC(=O)NS(=O)(=O)c1cccnc1 | -3.15
32 | CN(CCOc1ccc(F)cc1)S(=O)(=O)c1cnn(C)c1 | -3.23
33 | CCC(CC)N(Cc1cc(=O)n(C)c(=O)n1C)C1CC1 | 15.8
34 | O=C1c2ccccc2C(=O)N1CC(O)Cn1nc(-c2cccs2)oc1=O (stereo unspecified) | -14.5
35 | CN(Cc1ccncc1)C(=O)CCNS(=O)(=O)c1cccnc1 | 0.541
36 | Cc1cc(Br)oc1C(=O)N1CCN(CC(N)=O)CC1 | 0.658
37 | Cc1ccc(CNC(=O)C2CCCCN2C(=O)OC(C)(C)C)cn1 (stereo unspecified) | -0.408
38 | CCCS(=O)(=O)NCC(C)(O)c1ccsc1 (stereo unspecified) | -1.7
39 | O=C(Nc1nnc(C(F)F)s1)N[C@H](CCO)c1ccccc1 | 1.88
40 | CCOc1cc(C)nc(N2CCN(C(=O)c3cc(Cl)c[nH]3)CC2)n1 | 6.81
41 | COc1ncnc(N)c1CNCCOc1ccccc1Cl | 6.24
42 | COc1ccc2c(c1)C(=O)N(C)C1(CCN(C(=O)OC(C)(C)C)CC1)N2 | 25.1
43 | CCN(CC)S(=O)(=O)N1CCCC1c1nnc2n1CCCCC2 (stereo unspecified) | -6.83
44 | Cc1ccsc1CNc1ccc(C(=O)N2CCNC(=O)C2)cn1 | 7.04
45 | Cc1noc(C)c1CN(C)Cc1nc(N)c2ccccc2n1 | 8.85
46 | COc1ccccc1C1(CNCc2cccc(C#N)c2)CCOCC1 | 6.37

Row | SMILES | cytotoxicity at 10 µM [%]
47 | COCCCN(C)S(=O)(=O)c1ccc(C(F)(F)F)cc1C#N | -4.55
48 | CC(C)c1nnc2n1CCN(C(C)c1nnc(-c3cccs3)o1)C2 (stereo unspecified) | 7.8
49 | CCS(=O)(=O)CCN(C)Cc1cc(C)ccc1OC | -51.5
50 | CSc1ccc(OCCN2CCNC(=O)CC2)cc1 | 5.59
51 | COc1ccccc1CN(Cc1nc(Cc2ccccc2)no1)C1CC1 | 9.54
52 | O=C(c1ccc2c(c1)[nH]c(=O)n2C1CCCC1)N1CCC1 | -46.4
53 | Cn1cc(CCCN2CCN(C(=O)c3cccc(O)c3)CC2)cn1 | -46.1
54 | CC(C)(C)C(O)CN1CCN(CC(=O)NCC(F)(F)F)CC1 (stereo unspecified) | -10.2
55 | CC(O)(CNc1ccccn1)c1ccccc1 (stereo unspecified) | -44.3
56 | CCCS(=O)(=O)N1CCC(NC(=O)c2ccc(Cl)s2)CC1 | 22.4
57 | Cn1cc(N2CCC(NC(=O)c3c(F)cccc3F)C2=O)cn1 (stereo unspecified) | 2.5
58 | CCn1cnnc1C1CCN(C(=O)c2cnc3ccccc3n2)CC1 | -8.59
59 | CC(=O)NCc1nnn2c1CN(c1ncc(C)cn1)CCC2 | -102
60 | CN(CCCc1cnn(C)c1)c1nccc(-c2cc(C(=O)O)ccn2)n1 | -3.29
61 | CCCN1CCN(C(=O)c2cccc(C)n2)[C@H]2CS(=O)(=O)C[C@H]21 | 2.13
62 | C=C(C)COc1ccc(C(=O)NCCn2c(C)cc(C)nc2=O)cc1 | -4.83
63 | CC1(C)CNC(=O)c2nc(C3CCN(C(=O)C4CC4)CC3)[nH]c2C1 | 2.26
64 | CCOCc1nc(-c2cccc(OC)c2OC)n(C2CCN(C)CC2)n1 | -1.76
65 | CC(C1CCN(Cc2c(Cl)ccc(O)c2Cl)CC1)N1CCN(C)CC1 (stereo unspecified) | -12
66 | Cc1cnn(CC2CCN(c3cc(C(C)C)nc4ccnn34)CC2)c1 | -10.5
67 | O=S(=O)(N1CCOCC1)N1CCCCC1CCc1ccc(O)cc1 (stereo unspecified) | -4.44
68 | N#Cc1cccc(OC23CCCN(CC2)C3)c1 (stereo unspecified) | 1.73
69 | Cc1cccc2[nH]c(-c3cn(C4CCNCC4)nn3)nc12 | -6.47

Row | SMILES | cytotoxicity at 10 µM [%]
70 | CN(C)CC(=O)N1CCc2cccc(S(=O)(=O)N3CCOCC3)c2C1 | 6.8
71 | CCCN1CCCC2(CCN(Cc3cncn3C3CCCC3)C2)C1=O (stereo unspecified) | -13
72 | CCCN1CCCC2(CCN(S(=O)(=O)c3cc(C)nn3CC)C2)C1=O (stereo unspecified) | 4.82
73 | O=C(NCc1cn2c(n1)SCC2)c1cn(CCN2CCCCC2)nn1 | -3.69
74 | CCc1cc(N2CCC(NCCc3ccc(C)o3)CC2)nc(C)n1 | -0.554
75 | CC(C)N1CCCC(C(=O)N2CCN(c3cccc(C(=O)O)c3)CC2)C1 (stereo unspecified) | 9.45
76 | CC1=C(C(=O)NCc2cccnc2-n2cnc3ccccc32)OCCO1 | -2
77 | O=c1[nH]nc(CNCc2ccc(OC34CCCN(CC3)C4)cc2)[nH]1 (stereo unspecified) | -2.83
78 | CN(CCO)Cc1nnc(C2CCN(C(=O)c3ccccc3)CC2)n1C | 1.93
79 | CCCc1ccc(CN2CCC3(CCC(=O)N(C)CC3)CC2)o1 | -4.35
80 | CC(=O)N1CCN(Cc2ccc(C(F)(F)F)c(F)c2)CC(O)C1 (stereo unspecified) | -2.2
81 | COc1nc2c(cc1C(=O)N1C[C@H](N)C[C@H]1C(=O)NC(C)C)CCC2 | -9.49
82 | CC(C(=O)NCc1ccc(N2CCNC(=O)C2)cc1)c1cccs1 (stereo unspecified) | -4.43
83 | Cc1cc(C(=O)N2CCCC2)ccc1NCc1nc(CC(C)C)no1 | -4.09
84 | O=C(NCCc1ccc(Cl)s1)NCc1nnc2n1CCCC2 | -2.45
85 | Cn1ccnc1CN1CCCN(C(=O)c2ccc3[nH]cnc3c2)CC1 | -0.565
86 | Cc1cnn(CC2CN(c3ccc(C#N)cn3)CCO2)c1 (stereo unspecified) | -1.26
87 | O=C(CS(=O)(=O)Cc1cc(Cl)c2c(c1)OCO2)N1CCCC1 | -8.91
88 | Cc1nc(C)c(CC(=O)Nc2nc(C)c(C)s2)c(=O)[nH]1 | -6.28
89 | Cc1noc(C)c1C(C)C(=O)N1CCCN(Cc2cscn2)CC1 (stereo unspecified) | -4.28
90 | Cc1cc(C)n(CC2CCCN2C(=O)c2ccc3ccccc3n2)n1 (stereo unspecified) | -2.53
91 | Cc1cc(C)n(CC2CCCN2C(=O)c2cccnc2N(C)C)n1 (stereo unspecified) | -3.56
92 | Cc1nnc(CN2CCN(CCOc3ccccc3C#N)CC2)n1C | -5.8

Row | SMILES | cytotoxicity at 10 µM [%]
93 | O=C(NCc1cc[nH]n1)N1CCCCC(N2CCCC2)C1 (stereo unspecified) | -11.5
94 | COc1cccc(CCNC(=O)CN2CCCC2c2noc(C)n2)c1 (stereo unspecified) | -0.489
95 | CC(NC(=O)CCC(=O)c1cccs1)c1nnc2n1CCCCC2 (stereo unspecified) | -7.76
96 | COCC(C)NC(=O)c1cc(Br)c2c(c1)OCCO2 (stereo unspecified) | 3.54
97 | CCc1ncncc1C(=O)N1CCOC(c2nc(C)n[nH]2)C1 (stereo unspecified) | 0.842
98 | COCCN(Cc1nc2c(cnn2C)c(=O)[nH]1)Cc1ccco1 | -5.04
99 | Cc1nnc(CN2CCN(CC(O)c3cccc(F)c3)CC2)n1C (stereo unspecified) | -1.92
100 | Cc1nc(CN2CCOC(Cn3cncn3)C2)nc2ccccc12 (stereo unspecified) | -0.241
101 | Cc1nc2c(c(C)c1CC(=O)Nc1cccc(C#N)c1)c(=O)[nH]n2C | 3.99
102 | O=C(C1CCCCC1)N1CC2(CCNCC2)C1 | -8.58
103 | CCOC(=O)N1CC2(CCNCC2)c2cc(Cl)ccc21 | -0.449
104 | CN(C)CCN1CCOCC2(CCCN(C(=O)c3ccccc3)C2)C1 (stereo unspecified) | 5.31
105 | Cc1ccc(CN2CCCC3(CCCC(=O)N3)C2)s1 (stereo unspecified) | -0.361
106 | c1ccc(CN2CCCC3(CCN(Cc4cccs4)C3)C2)nc1 (stereo unspecified) | -8.75
107 | Cn1cnc(S(=O)(=O)N2CC3(CCN(Cc4ccncc4)C3)C2)c1 | -113
108 | Cn1nnc2c1CCN(Cc1ccccn1)C2COCc1ccccc1 (stereo unspecified) | -117
109 | CC[C@@H]1N(Cc2ccc(F)cc2)CCC[C@]12CCC(=O)N2C | 9.42
110 | CO[C@@H]1CCN(Cc2ccccn2)[C@@H]2CN(Cc3ccco3)C[C@@H]21 | 6.73
111 | CS(=O)(=O)N1C[C@@H]2CC[C@H]1CN(Cc1ccncc1)C2 | -2.34
